Measured values published in ChEMBL document CHEMBL3877283, “Antitubercular activity of 1,2,3-triazolyl fatty acid derivatives” (Eur J Med Chem, 2017).
Converted amounts (≈) assume the structure as drawn.

Assays:
[1] = test system: Mycobacterium tuberculosis; test: Inhibition of Mycobacterium tuberculosis InhA assessed as remaining activity at 20 uM using trans-2-dodecenoyl-coenzyme A as substrate relative to control
Summary of the method: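 Wild-type InhA (100 nM) started the reaction with 25 μM trans-2-dodecenoyl-CoA, 250 μM NADH and 20 μM inhibitor in 30 mM PIPES, 150 mM NaCl, pH 6.8. Initial velocity was compared with an inhibitor-free control; remaining activity is vi/v0.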

[2] = test system: Mycobacterium tuberculosis; test: Antimycobacterial activity against Mycobacterium tuberculosis H37Rv measured after 5 days by MTT dye based two-fold microdilution method; assay type: functional; details: 120 h
Summary of the method: (§1)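 Two-fold serial dilution in 96-well plates in Middlebrook 7H9 with 10% ADS and 1% glycerol (7H9-ADS-G). DMSO stocks were diluted to a top concentration of 100 μg/mL and down to 0.8 μg/mL, run in duplicate. Wells received mid-log bacilli in 7H9-ADS-G, incubated 5 days at 37 °C, then MTT for 24 h. MIC is the lowest concentration blocking yellow-to-purple change. Rifampicin was the control.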

[3] = Cytotoxicity against African green monkey Vero cells at 4.75 ug/ml measured after 48 hrs by neutral red assay; assay type: toxicity, cell-based; details: chlorocebus sabaeus
Summary of the method: (§2)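 Vero (African green monkey kidney) cells were seeded at 25,000 cells/well and grown 24 h. Compounds were then added, with DMSO as vehicle control and doxorubicin as positive control, and incubated 48 h. Viable cells were counted by neutral red uptake. Highest concentration tested was 4.75 μg/mL. IC50 was read from logarithmic plots of growth inhibition versus concentration.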

[4] = Inhibition of Staphylococcus aureus FabI using t-o-NAC-thioester as substrate by spectrophometric method
[5] = Therapeutic index, ratio of IC50 for cytotoxicity against African green monkey Vero cells to MIC for antimycobacterial activity against Mycobacterium tuberculosis H37Rv; assay type: cell-based; details: read-out: TI
Summary of the method: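 Vero cells were seeded at 25,000/well, grown 24 h, then exposed to compound for 48 h, with a maximum of 4.75 μg/mL and DMSO as vehicle. Viability was read by neutral red uptake. IC50 came from log plots of growth inhibition versus concentration. The index is cytotoxic IC50 divided by MIC against H37Rv from the MTT microdilution assay.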

[6] = Cytotoxicity against African green monkey Vero cells measured after 48 hrs by neutral red assay; assay type: toxicity, cell-based; details: African green monkey (Chlorocebus sabaeus); summary of the method: as §2
[7] = test system: Mycobacterium tuberculosis; test: Antimycobacterial activity against Mycobacterium tuberculosis H37Rv ATCC 27294 measured after 10 days by broth dilution method; assay type: functional; details: H37Rv ATCC 27294, 240 h
[8] = test system: Mycobacterium tuberculosis; test: Antimycobacterial activity against Mycobacterium tuberculosis isolate 164 measured after 5 days by MTT dye based two-fold microdilution method; assay type: functional; details: isolate 164, 120 h; summary of the method: as §1
[9] = test system: Mycobacterium tuberculosis; test: Antimycobacterial activity against Mycobacterium tuberculosis isolate 51 measured after 5 days by MTT dye based two-fold microdilution method; assay type: functional; details: isolate 51, 120 h; summary of the method: as §1
[10] = test system: Mycobacterium tuberculosis; test: Antimycobacterial activity against Mycobacterium tuberculosis isolate 598 measured after 5 days by MTT dye based two-fold microdilution method; assay type: functional; details: isolate 598, 120 h; summary of the method: as §1
[11] = test system: Mycobacterium tuberculosis; test: Antimycobacterial activity against Mycobacterium tuberculosis isolate 304 measured after 5 days by MTT dye based two-fold microdilution method; assay type: functional; details: isolate 304, 120 h; summary of the method: as §1

Compound	MIC [2] [µM]	Activity [3]	other results
CCCc1cn(CC(=O)OCC)nn1	505 (≈ 99.6 µg/mL)	Non-Toxic	Activity [1]: 69%
CCCCCCCCCCn1cc(CO)nn1	209 (≈ 50 µg/mL)	Non-Toxic	–
CCCCCCCCn1cc(CO)nn1	473 (≈ 99.9 µg/mL)	Non-Toxic	–
CCCCCCCCCCCCCn1cc(C(=O)OC)nn1	323 (≈ 100 µg/mL)	Non-Toxic	–
CCCCCc1cn(CC(=O)OCC)nn1	111 (≈ 25 µg/mL)	Non-Toxic	Activity [1]: 73.2%
CCCCCCCCCCc1cnnn1CC(=O)OCC	84 (≈ 24.8 µg/mL)	Non-Toxic	–
CCCCCCCCc1cn(CCCCC(=O)OCC)nn1	40 (≈ 12.4 µg/mL)	Non-Toxic	–
CCCCCCCCCCc1cn(CCCCC(=O)OCC)nn1	37 (≈ 12.5 µg/mL)	Non-Toxic	–
CCCCCCCCCCCCCc1cn(CC(=O)OCC)nn1	296 (≈ 99.9 µg/mL)	Non-Toxic	–
CCCCCCCCc1cn(CCCC(=O)OCC)nn1	21 (≈ 6.2 µg/mL)	Non-Toxic	–
CCCCCCCC/C=C\CCCCCCCC(=O)O [OLEIC ACID]	–	–	IC50 [4]: 40 µM
CCCCCCCCCCc1cn(CC(=O)OCC)nn1	1.7 (≈ 0.502 µg/mL)	–	selectivity ratio [5]: > 10; Activity [1]: 99.3%; IC50 at 48 h [6]: > 16.1 µM
CCCCCCCCCCc1cn(CCCC(=O)OCC)nn1	309 (≈ 100 µg/mL)	Non-Toxic	–
CCCc1cn(CCCCCC(=O)OCC)nn1	394 (≈ 99.8 µg/mL)	Non-Toxic	–
CC/C=C\C/C=C\C/C=C\CCCCCCCC(=O)O [LINOLENIC ACID]	–	–	IC50 [4]: 40 µM
CCCCCCCCc1cn(CCCCCC(=O)OCC)nn1	309 (≈ 100 µg/mL)	Non-Toxic	–
CCCCCCCCCCCCCCO [MYRISTYL ALCOHOL]	–	–	MIC [7]: 5 µg/mL
COc1cccc2c1C(=O)c1c(O)c3c(c(O)c1C2=O)C[C@@](O)(C(=O)CO)C[C@@H]3O[C@H]1C[C@H](N)[C@H](O)[C@H](C)O1 [DOXORUBICIN]	–	–	IC50 at 48 h [6]: 14 µM
CCCCCCCCCCCCCCCCO [CETYL ALCOHOL]	–	–	MIC [7]: 5 µg/mL

Compound	MIC [2] [µM]	Activity [3]	other results
CCCCCCCCCCO [DECANOL]	–	–	MIC [7]: 800 µM
CCCCCCCCn1cc(C(=O)OC)nn1	52 (≈ 12.4 µg/mL)	Non-Toxic	–
CCCCCCCCc1cn(CCC(=O)OCC)nn1	22 (≈ 6.19 µg/mL)	Non-Toxic	–
CCCCCCCCc1cn(CC(=O)OCC)nn1	1.9 (≈ 0.508 µg/mL)	–	MIC [8]: 1.9 µM (≈ 0.508 µg/mL); MIC [9]: 0.45 µM (≈ 0.12 µg/mL); selectivity ratio [5]: > 10; MIC [10]: 1.9 µM (≈ 0.508 µg/mL); Activity [1]: 90.1%; IC50 at 48 h [6]: > 17.8 µM; MIC [11]: 1.9 µM (≈ 0.508 µg/mL)
CCCCCCCCc1cnnn1CC(=O)OCC	93 (≈ 24.9 µg/mL)	Non-Toxic	–
CCCCCc1cn(CCCCC(=O)OCC)nn1	23 (≈ 6.15 µg/mL)	Non-Toxic	–
CCCCCCCCCCn1cc(C(=O)O)nn1	20 (≈ 5.07 µg/mL)	Non-Toxic	–
CCCCCCCCCCCCO [DODECANOL]	–	–	MIC [7]: 5 µg/mL
CCCCCc1cn(CCCCCC(=O)OCC)nn1	22 (≈ 6.19 µg/mL)	Non-Toxic	–
CCCCCCCCCCCCCCCc1cn(CC(=O)OCC)nn1	17 (≈ 6.21 µg/mL)	Non-Toxic	–
CCCCCCCCCCn1cc(C(=O)OC)nn1	23 (≈ 6.15 µg/mL)	Non-Toxic	–
CCCCC/C=C\C/C=C\CCCCCCCC(=O)O [LINOLEIC ACID]	–	–	IC50 [4]: 40 µM
CCCCCC/C=C\CCCCCCCC(=O)O [PALMITOLEIC ACID]	–	–	IC50 [4]: 40 µM
CCCCCc1cn(CCCC(=O)OCC)nn1	12 (≈ 3.04 µg/mL)	Non-Toxic	–
CCCCCCCCCCCCCn1cc(CO)nn1	44 (≈ 12.4 µg/mL)	Non-Toxic	–
CCCCCCCCCCc1cn(CCC(=O)OCC)nn1	20 (≈ 6.19 µg/mL)	Non-Toxic	–
CCCCC/C=C\C/C=C\C/C=C\C/C=C\CCCC(=O)O [ARACHIDONIC ACID]	–	–	IC50 [4]: 40 µM
CCCCCCCCn1cc(C(=O)O)nn1	14 (≈ 3.15 µg/mL)	Non-Toxic	–
